T cruzi growth-1: blocks T. cruzi growth in NIH3T3 culture; T. cruzi beta-gal in NIH3T3, GalScreen luminescence, 90 h; inhibition, % at 8.34 µM; 77,000 compounds, 5.9% hits; AID 624255;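 active = mean inhibition above about 93%, with at least 55% of replicates each passing it, limit read from the data, passing the limit was not always enough; inconclusive = only one of those two conditions holds; inactive = neither condition holds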
Pf Dd2 growth: blocks growth of Plasmodium falciparum Dd2 parasites; 94,000 compounds, 2.3% hits; P. falciparum Dd2 growth, SYBR Green, 72 h; hits give low values; AID 1159554; activity change, % at 10 µM; in the data active = activity change below about -80%; inconclusive = no clear call, values can overlap the other calls
IDH1 mut inh: blocks human IDH1 R132H reductase activity; O75874; diaphorase/resazurin fluorescence, 60 min; inhibition, % at 10 µM; 70,000 compounds, 0.18% hits; AID 624101; in the data active = inhibition above about 34%; inconclusive = no clear call, values can overlap the other calls; inactive = below about 11%;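 also: 0% = DMSO and 100% = no enzyme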
KDM4C inh: inhibitors of human demethylase GASC-1 KDM4C | Q9H3R0 | GST-KDM4C 2-372, H3K9me3 peptide, LANCE TR-FRET | inhibition, % at 12.5 µM | 96,000 compounds, 0.15% hits;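 active = mean replicate inhibition above about 25%, with at least 55% of replicates also reaching it, limit read from the data, passing the limit was not always enough; inconclusive = only one of those two conditions met; inactive = neither condition met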
Target sequence (Q9H3R0 2-372 limits assumed): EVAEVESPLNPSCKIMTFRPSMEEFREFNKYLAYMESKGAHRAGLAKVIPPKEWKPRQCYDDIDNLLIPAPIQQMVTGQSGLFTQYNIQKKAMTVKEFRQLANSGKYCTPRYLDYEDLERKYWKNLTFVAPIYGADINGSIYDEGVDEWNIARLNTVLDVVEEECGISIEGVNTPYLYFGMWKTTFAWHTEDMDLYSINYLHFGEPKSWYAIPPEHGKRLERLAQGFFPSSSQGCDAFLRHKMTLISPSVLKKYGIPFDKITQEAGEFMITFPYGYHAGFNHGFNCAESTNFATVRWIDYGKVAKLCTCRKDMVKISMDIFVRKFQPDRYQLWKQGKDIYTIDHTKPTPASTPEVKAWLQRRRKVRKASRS
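System – N-terminal GST-fused human GASC-1 (KDM4C) fragment, residues 2-372 · Input – enzyme final amount 10 nM · Technique – LANCE TR-FRET, Eu antibody, ULight-streptavidin, EDTA, ex 340 nm, em 618/671 nm · Medium – HEPES buffer, pH 7.5, plus ascorbate · Incubation – enzyme reaction 30 min, then detection 60 min, both room temperature · Reagent – H3K9me3 peptide with Fe(II)/2OG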
T cruzi growth-2: blocks T. cruzi growth in NIH3T3 host cells | T. cruzi beta-gal in NIH3T3, GalScreen luminescence, 90 h | inhibition, % at 8.35 µM | AID 651739 | 5,600 compounds, 72% hits | shares compounds with T cruzi growth-1;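 active = mean replicate inhibition above about 95% and at least 55% of replicates individually reaching it, limit read from the data; inconclusive = only one of the two criteria is met; inactive = neither criterion is met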
T cruzi growth-3: Trypanosoma cruzi proliferation inhibition; shares compounds with T cruzi growth-1; T. cruzi beta-gal in NIH3T3, GalScreen luminescence, 90 h; inhibition, % at 2.09 µM; 5,600 compounds, 21% hits; AID 651740;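 active = mean inhibition above about 95%, with at least 55% of replicates also reaching it, limit read from the data; inconclusive = meets just one of the two conditions; inactive = meets neither condition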;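 also: plate controls were neutral control median for no effect and positive control median for full effect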
NIH3T3 tox: kills mouse NIH/3T3 fibroblasts; shares compounds with T cruzi growth-1; NIH/3T3 viability, CellTiter-Glo ATP luminescence, 90 h; cytotoxicity (signal decrease), % at 8.35 µM; 5,600 compounds, 14% hits; AID 651742;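 active = mean signal decrease across replicates above about 35% based on untreated-well scatter, with enough replicates individually passing, limit read from the data; inconclusive = no rule stated though some were filed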;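 also: 0% = median of neutral control wells and 100% = median of positive control wells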
3T3 cytotox 2: kills mouse NIH/3T3 fibroblasts | inhibition, % at 24.9 µM | AID 651744 | NIH/3T3 viability, CellTiter-Glo ATP luminescence, 90 h | 5,600 compounds, 56% hits | shares compounds with T cruzi growth-1;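 active = mean loss of cell viability signal at or above a set limit, and enough replicates individually reaching it; inconclusive = meets only the mean limit or only the replicate share; inactive = meets neither condition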;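 also: 0% = median of neutral control wells and 100% = median of positive control wells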
Active calls of the source: *; ? = inconclusive; / = no result shown. The list is not random: actives were taken first. Their share in the collection is about 5.8%.

SMILES	T cruzi growth-1	Pf Dd2 growth	IDH1 mut inh	KDM4C inh	T cruzi growth-2	T cruzi growth-3	NIH3T3 tox	3T3 cytotox 2
C/C=C/c1ccc2c(c1)O[C@H](CN(C)C(=O)c1ccc3c(c1)OCO3)[C@H](C)CN([C@H](C)CO)S2(=O)=O	52	-11	3	-1	/	/	/	/
C[C@@H]1CN([C@@H](C)CO)C(=O)c2cc(C#Cc3ccccc3F)cnc2O[C@@H]1CN(C)S(=O)(=O)c1ccccc1	114*	-31	0	-4	99*	70	31	50*
C[C@H]1CN([C@@H](C)CO)S(=O)(=O)c2ccc(C3=CCCC3)cc2O[C@@H]1CN(C)C(=O)C1CCC1	43	-27	/	5	/	/	/	/
C[C@H](CO)N1C[C@H](C)[C@H](CN(C)Cc2cccc(C(F)(F)F)c2)Oc2ncc(C#Cc3ccccc3)cc2C1=O	99*	-42	1	0	102*	86	8	31*
C[C@@H]1CN([C@H](C)CO)C(=O)Cc2cc(NC(=O)Nc3ccc4c(c3)OCO4)ccc2O[C@H]1CN(C)S(=O)(=O)c1ccc(Cl)cc1	-49	1	0	0	/	/	/	/
CC(C)C#Cc1ccc2c(c1)O[C@H](CN(C)Cc1ccncc1)[C@H](C)CN([C@H](C)CO)S2(=O)=O	101*	-27	1	0	99*	72	?	50*
COCC#Cc1ccc([C@@H]2[C@@H](CO)N3CCCCN(C(=O)COC)C[C@H]23)cc1	102*	56	/	0	38	-5	16	-2
Cc1ccc(S(=O)(=O)N(C)C[C@H]2OCCCC[C@@H](C)Oc3ccc(NC(=O)Cc4ccccc4)cc3C(=O)N([C@@H](C)CO)C[C@@H]2C)cc1	112*	-77	1	-1	106*	88	26	49*
Cc1noc(C)c1NC(=O)N(C)C[C@H]1OCc2cn(nn2)CCCC(=O)N([C@H](C)CO)C[C@@H]1C	-9	9	-1	/	/	/	/	/
CCCC#Cc1ccc2c(c1)O[C@H](CN(C)C(=O)c1ccccc1F)[C@@H](C)CN([C@@H](C)CO)S2(=O)=O	74	-79	0	-3	/	/	/	/
Cc1cccc(NC(=O)CSc2nnc(-c3cccc(Br)c3)n2-c2ccccc2)c1	/	/	0	/	/	/	/	/
C[C@H]1CN([C@@H](C)CO)S(=O)(=O)c2ccc(C#CC3CC3)cc2O[C@H]1CN(C)C(=O)Cc1ccncc1	90	-68	15	1	/	/	/	/
CO[C@@H]1CN(C)C(=O)c2ccc(NC(=O)C3CCOCC3)cc2OC[C@@H](C)N(Cc2cccnc2)C[C@H]1C	/	19	0	-1	/	/	/	/
COc1ccccc1CNC(=O)C[C@@H]1CC[C@@H]2[C@H](COC[C@H](O)CN2Cc2ccc3c(c2)OCO3)O1	150*	-52	/	1	55	-22	-5	5
C[C@@H]1CN([C@@H](C)CO)C(=O)c2cc(NC(=O)Cc3cn(C)c4ccccc34)ccc2O[C@@H]1CN(C)Cc1ccc(Oc2ccccc2)cc1	93*	-15	0	16	96*	?	30	76*
CC(C)C#Cc1ccc2c(c1)O[C@H](CN(C)Cc1cccnc1)[C@@H](C)CN([C@@H](C)CO)S2(=O)=O	93*	-63	/	1	108*	102*	42*	106*
COc1cccc(CN2CC3(CN(CC4CCOCC4)C3)c3c([nH]c4cc(OC)ccc34)[C@@H]2CO)c1	/	-17	/	-1	/	/	/	/
C[C@H]1CN([C@@H](C)CO)C(=O)c2cc(/C=C/c3ccccc3)cnc2O[C@@H]1CN(C)Cc1ccccc1	106*	-59	0	0	109*	79	24	103*
C/C=C/c1ccc2c(c1)O[C@H](CN(C)Cc1ccncc1)[C@H](C)CN([C@@H](C)CO)S2(=O)=O	79	-12	-7	1	/	/	/	/
C[C@H]1CN([C@@H](C)CO)C(=O)Cc2cc(NC(=O)Cc3ccccc3)ccc2O[C@H]1CN(C)Cc1ccc(C(F)(F)F)cc1	105*	6	0	0	108*	67	14	104*
O=C(c1cccc(F)c1)N1CCCCN2[C@H](C1)[C@@H](c1ccc(-c3ccncc3)cc1)[C@@H]2CO	86	-7	/	-1	/	/	/	/
C[C@H]1CN([C@@H](C)CO)C(=O)c2cc(C#CCN(C)C)cnc2O[C@H]1CN(C)Cc1ccc(-c2ccccc2)cc1	79	/	/	2	/	/	/	/
C[C@@H]1CCCCO[C@H](CN(C)S(=O)(=O)c2cn(C)cn2)[C@@H](C)CN([C@H](C)CO)C(=O)c2cc(NC(=O)Nc3cccc4ccccc34)ccc2O1	27	10	-5	0	/	/	/	/
CCCC(=O)Nc1ccc2c(c1)OC[C@@H](C)N(Cc1ccccc1F)C[C@@H](C)[C@@H](OC)CN(C)C2=O	81	-5	0	0	/	/	/	/
C[C@@H]1CN([C@@H](C)CO)C(=O)c2cc(NS(=O)(=O)c3ccccc3)ccc2O[C@@H](C)CCCCO[C@@H]1CN(C)C(=O)Nc1ccc(C(F)(F)F)cc1	?	-76	/	1	104*	74	20	43*
SMILES	T cruzi growth-1	Pf Dd2 growth	IDH1 mut inh	KDM4C inh	T cruzi growth-2	T cruzi growth-3	NIH3T3 tox	3T3 cytotox 2
Cc1ccccc1S(=O)(=O)N1CCCCN2[C@H](CO)[C@H](c3ccc(-c4cccc(F)c4)cc3)[C@H]2C1	71	-73	/	-1	/	/	/	/
Cc1cccc(S(=O)(=O)N2CCCCN3[C@@H](CO)[C@H](c4ccc(C#C[C@@H](C)O)cc4)[C@@H]3C2)c1	82	-25	/	0	/	/	/	/
CC(C)C(C(=O)O)N1C(=O)/C(=C/c2ccccc2)SC1=S (configuration not stated)	/	/	1	/	/	/	/	/
COc1ccc(CN(C)C[C@H]2Oc3c(NC(=O)Nc4ccccc4)cccc3C(=O)N([C@H](C)CO)C[C@H]2C)cc1	-27	-29	/	1	/	/	/	/
COc1ccc2c3c(n(C)c2c1)[C@H](CO)N(Cc1ccccc1Cl)CC31CN(C(C)=O)C1	/	0	/	/	/	/	/	/
CC(C)CC#Cc1cnc2c(c1)C(=O)N([C@@H](C)CO)C[C@@H](C)[C@H](CN(C)Cc1ccc(F)cc1)O2	?	-51	0	5	104*	32	25	105*
COc1ccc(CN(C)C[C@@H]2OCCCC[C@H](C)Oc3ccc(NC(=O)Nc4ccc(OC)cc4)cc3C(=O)N([C@H](C)CO)C[C@@H]2C)cc1	99*	-65	-1	/	104*	105*	17	104*
C[C@@H]1CN([C@@H](C)CO)C(=O)c2cc(C#CCc3ccccc3)cnc2O[C@H]1CN(C)CC1CCOCC1	-23	-53	0	0	/	/	/	/
C[C@H]1CN([C@@H](C)CO)C(=O)c2cc(/C=C/c3ccccc3)cnc2O[C@@H]1CN(C)Cc1ccccc1F	112*	-47	0	-1	111*	79	7	105*

Compound activity (PubChem BioAssay)
